From ChEMBL document CHEMBL4715833, “Design, synthesis, in-vitro, in-vivo and in-silico studies of pyrrolidine-2,5-dione derivatives as multitarget anti-inflammatory agents” (Eur J Med Chem, 2020)
pIC50: −log10 of the molar value.

Tests used:
[1] = target: T1, Prostaglandin G/H synthase 1 (Ovis aries, UniProt P05979); test: Inhibition of sheep COX1 using arachidonic acid as substrate preincubated for 5 mins followed by substrate addition and measured after 5 mins by UV-visible spectrophotometric method
T1 sequence (P05979 whole entry): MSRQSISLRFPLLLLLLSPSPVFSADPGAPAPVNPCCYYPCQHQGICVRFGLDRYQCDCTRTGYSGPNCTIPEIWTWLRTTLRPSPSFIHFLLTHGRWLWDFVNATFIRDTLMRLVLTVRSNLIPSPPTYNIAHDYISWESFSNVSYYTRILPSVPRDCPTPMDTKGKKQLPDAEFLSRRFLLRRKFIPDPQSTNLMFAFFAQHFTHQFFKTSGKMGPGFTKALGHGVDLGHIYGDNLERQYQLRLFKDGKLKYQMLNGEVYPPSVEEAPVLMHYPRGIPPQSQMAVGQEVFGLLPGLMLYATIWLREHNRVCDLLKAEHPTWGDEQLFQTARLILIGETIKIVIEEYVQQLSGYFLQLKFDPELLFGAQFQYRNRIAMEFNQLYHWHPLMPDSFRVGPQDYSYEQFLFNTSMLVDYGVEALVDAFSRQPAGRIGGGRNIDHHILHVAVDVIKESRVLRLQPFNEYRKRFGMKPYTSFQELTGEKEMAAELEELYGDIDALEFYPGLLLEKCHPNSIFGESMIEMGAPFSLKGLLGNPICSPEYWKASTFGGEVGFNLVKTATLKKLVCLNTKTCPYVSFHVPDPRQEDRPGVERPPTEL
In short: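 Enzymes activated for 5 min on ice with cofactor solution of 0.9 mM glutathione, hematin and 0.24 mM TMPD in 0.1 M Tris-HCl pH 8.0; COX-2 at 300 units/ml. Reaction started with 30 mM arachidonic acid stock, run 5 min, absorbance read at 570 nm. IC50 taken from inhibition-vs-concentration plots as means of three determinations. SI = IC50(COX-1)/IC50(COX-2).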

[2] = target: T2, Polyunsaturated fatty acid 5-lipoxygenase (Homo sapiens, UniProt P09917); test: Inhibition of recombinant human 5LOX expressed in baculovirus infected Sf insect cells using linoleic acid as substrate preincubated for 5 mins followed by substrate addition
T2 sequence (P09917 whole entry): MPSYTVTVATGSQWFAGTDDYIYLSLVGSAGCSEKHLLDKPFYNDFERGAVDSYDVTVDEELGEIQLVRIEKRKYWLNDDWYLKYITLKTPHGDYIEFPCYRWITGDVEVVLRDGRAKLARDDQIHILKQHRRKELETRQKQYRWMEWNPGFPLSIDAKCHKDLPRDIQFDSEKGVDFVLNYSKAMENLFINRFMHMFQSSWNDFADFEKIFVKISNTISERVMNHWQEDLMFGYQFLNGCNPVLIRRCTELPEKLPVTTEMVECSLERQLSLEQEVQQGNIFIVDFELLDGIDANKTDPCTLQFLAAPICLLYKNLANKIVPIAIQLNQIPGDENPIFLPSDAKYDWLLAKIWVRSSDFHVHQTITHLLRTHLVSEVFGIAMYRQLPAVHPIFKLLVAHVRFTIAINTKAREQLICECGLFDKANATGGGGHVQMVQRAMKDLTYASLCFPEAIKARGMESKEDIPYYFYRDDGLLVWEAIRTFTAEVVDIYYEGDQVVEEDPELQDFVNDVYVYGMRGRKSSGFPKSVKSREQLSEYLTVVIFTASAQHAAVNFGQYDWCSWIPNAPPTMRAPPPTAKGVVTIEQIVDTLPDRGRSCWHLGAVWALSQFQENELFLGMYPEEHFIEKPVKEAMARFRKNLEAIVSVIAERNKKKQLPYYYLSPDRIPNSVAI

[3] = Inhibition of trypsin (unknown origin) using casein as substrate preincubated for 5 mins followed by substrate addition and measured after 20 mins; set-up: species or system Homo sapiens
In short: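 Trypsin 0.06 mg/ml in 20 mM Tris-HCl pH 7.4 with compound at 31.25–1000 µg/ml, 5 min at 37 °C. 0.8% (w/v) casein added, 20 min further, stopped with 70% perchloric acid. After centrifugation, supernatant absorbance read at 217 nm against buffer blank. % inhibition against control; IC50 from plot; three runs.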

[4] = Acute toxicity in ip dosed Swiss albino mouse assessed as mortality administered as single dose; format: organism-based; conditions: in vivo
In short: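 Swiss albino mice of either sex (30-35 g), housed at 22-25 °C with 12 h light/dark and free food and water. Single i.p. dose; the saline control got 10 mL/kg. Deaths were counted 24 h after dosing. Dose table lists groups of 8 male and 8 female mice given 5 to 2000 mg/kg.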

[5] = Acute toxicity in Swiss albino mouse assessed as change in clinical sign of eyes at 1000 mg/kg, ip administered as single dose measured after 4 hrs; format: organism-based; conditions: in vivo
In short: (§1)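 Swiss albino mice of either sex (30-35 g), kept at 22-25 °C on a 12 h light/dark cycle with free food and water. Single i.p. dose; controls received normal saline 10 mL/kg. Animals were watched at random for allergic or abnormal behavioural signs during the first 4 h.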

[6] = Acute toxicity in Swiss albino mouse assessed as change in clinical sign of mucus membrane at 1000 mg/kg, ip administered as single dose measured after 4 hrs; format: organism-based; conditions: in vivo; in short: as §1
[7] = Acute toxicity in Swiss albino mouse assessed as changes in circulatory signs at 1000 mg/kg, ip administered as single dose measured after 4 hrs; format: organism-based; conditions: in vivo; in short: as §1
[8] = Acute toxicity in Swiss albino mouse assessed as ptosis at 1000 mg/kg, ip administered as single dose measured after 4 hrs; format: organism-based; conditions: in vivo; in short: as §1
[9] = Acute toxicity in Swiss albino mouse assessed as change in gait at 1000 mg/kg, ip administered as single dose measured after 4 hrs; format: organism-based; conditions: in vivo; in short: as §1
[10] = Acute toxicity in Swiss albino mouse assessed as drowsiness at 1000 mg/kg, ip administered as single dose measured after 4 hrs; format: organism-based; conditions: in vivo; in short: as §1
[11] = Acute toxicity in Swiss albino mouse assessed as tremor at 1000 mg/kg, ip administered as single dose measured after 4 hrs; format: organism-based; conditions: in vivo; in short: as §1
Mus musculus [12] = test: Antiinflammatory activity against carrageenan-induced paw edema in Swiss mouse assessed as inhibition of paw edema at 100 mg/kg administered 30 mins prior to carrageenan challenge and measured after 2 hrs by […]-method (reference value: 7.39 +/- 2.475%); format: functional; conditions: time 2.5 hrs
Mus musculus [13] = test: Antiinflammatory activity against carrageenan-induced paw edema in Swiss mouse assessed as inhibition of paw edema at 25 mg/kg administered 30 mins prior to carrageenan challenge and measured after 3 hrs by […]-method (reference value: 11.41 +/- 3.069%); format: functional; conditions: time 3.5 hrs
Mus musculus [14] = test: Antiinflammatory activity against carrageenan-induced paw edema in Swiss mouse assessed as inhibition of paw edema at 50 mg/kg administered 30 mins prior to carrageenan challenge and measured after 4 hrs by […]-method (reference value: 14.46 +/- 1.568%); format: functional; conditions: time 4.5 hrs
Mus musculus [15] = test: Antiinflammatory activity against carrageenan-induced paw edema in Swiss mouse assessed as inhibition of paw edema at 50 mg/kg administered 30 mins prior to carrageenan challenge and measured after 5 hrs by […]-method (reference value: 7.31 +/- 3.204%); format: functional; conditions: time 5.5 hrs

| Structure (SMILES) | pIC50 [1] | pIC50 [2] | pIC50 [3] | LD50 [4] [mg/kg] | Activity [5] | Activity [6] | Activity [7] | Activity [8] | Activity [9] | Activity [10] | Activity [11] | inhibition in vivo at 100 mg/kg (Mus musculus [12]) [%] | inhibition in vivo at 25 mg/kg (Mus musculus [13]) [%] | inhibition in vivo at 50 mg/kg (Mus musculus [14]) [%] | inhibition in vivo at 50 mg/kg (Mus musculus [15]) [%] |
| --- | --- | --- | --- | --- | --- | --- | --- | --- | --- | --- | --- | --- | --- | --- | --- |
| Cc1ccc(C(=O)CC2CC(=O)N(c3ccc(S(N)(=O)=O)cc3)C2=O)cc1 (stereo not given) | 4.51 | 6.07 | 4.82 | 1000 | Non-Toxic | Non-Toxic | Non-Toxic | Non-Toxic | Non-Toxic | Non-Toxic | Non-Toxic | 63.8 | 51.5 | 57.3 | 59.3 |
| O=C1CCCCC1C1CC(=O)N(Cc2ccccc2)C1=O (stereo not given) | 4.20 | 4.44 | 4.76 | 1000 | Non-Toxic | Non-Toxic | Non-Toxic | Non-Toxic | Non-Toxic | Non-Toxic | Non-Toxic | 49.6 | 23.3 | 44.5 | 47.8 |
